Results from paper PMC11526549 (Journal of Nanobiotechnology, 2024).
Like-named read-outs stand apart in the source and are kept apart here. Positions of bridges follow the written chain, without caps; N, C: chain ends. Residues, ends and D or L forms follow the SMILES beside them. *: point of attachment. Fmoc = O=C(OCC1c2ccccc2-c2ccccc21)*

Key:
[1] = LPS binding assay with BC probe; set-up: species or system E. coli; details: BC probe 10 µM, LPS 1 µM, Tris 50 mM pH 7.4; 0.125-64 µM peptide; n=3
[2] = Particle size of self-assembled AMPs; type: physicochemical; details: 80 µM peptide, SEM/TEM
Procedure, shortened: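 Test compound at 80 µM, alone or with LPS or LTA (final 1 µM), imaged by SEM and TEM to assess assembly morphology and particle size.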

S. aureus CGMCC 1.90032 [3] = assay: Time-kill kinetics; type: cell-based, Staphylococcus aureus
Procedure, shortened: (§1)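 Counts on MHA at 0, 0.5, 1, 2, 4, 6, 8, 10 and 24 h, in triplicate. MDK99 and MDK99.99 are the minimum times to 99% and 99.99% kill.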

[4] = CMC determination with ANS fluorescent probe; type: physicochemical; details: in PBS
Procedure, shortened: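 CMC is the crossing point of the 480 nm intensity plotted against log peptide concentration. A parallel run at 80 µM peptide adds LPS or LTA (final 1 µM) to test their effect on assembly.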

[5] = Proteolytic stability in trypsin, HPLC; type: in vitro ADME; details: trypsin (1 w/v%)
Procedure, shortened: (§2)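 Test compound (2560 µM) incubated with 1 w/v% trypsin at 37 °C. Aliquots taken at 0.5, 1, 2, 4 and 6 h, diluted to 256 µM in 0.1% TFA/water and quantified by HPLC. Remaining peptide calculated as a time course; n=3.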

trypsin [6] = assay: Trypsin resistance of LPS-induced nanofibers versus nanoparticles, HPLC; type: in vitro ADME; details: n=3
Procedure, shortened: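 Peptide (80 µM), LPS (1 µM) and trypsin (10 µM) combined in different orders. In one arm LPS pre-forms nanofibers before trypsin; in another peptide is pre-incubated with trypsin before LPS. A non-specific assembly condition serves as reference. Peptide retention measured by HPLC and expressed as a ratio to that reference; n=3.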

E. coli ATCC 25922 = assay: Serum stability test; type: in vitro ADME, Escherichia coli; details: 37°C, 8 h, MIC vs E. coli ATCC 25922
[7] = Metabolic stability in liver tissue homogenate, HPLC; type: in vitro ADME; details: mouse liver tissue homogenate 50 mg/mL, 8 h, mean of n=3
ζ-potential = type: physicochemical; details: 80 µM in PBS pH 7.4, room temperature
[8] = LTA binding assay with BC probe; set-up: species or system S. aureus; details: BC probe 10 µM, LTA 1 µM, Tris 50 mM pH 7.4; 0.125-64 µM peptide; n=3
E. coli CGMCC 1.90026 [9] = assay: Time-kill kinetics; type: cell-based, Escherichia coli; details: 1×, 2× or 4× MIC
Procedure, shortened: as §1

trypsin [10] = assay: Proteolytic stability in trypsin, HPLC; type: in vitro ADME; details: 1 w/v% trypsin, after 4 h, HPLC
Procedure, shortened: as §2

mouse erythrocytes = assay: Hemolysis assay; type: cell-based; details: 128 μM peptide, 8% mouse erythrocytes, 1 h, OD 540 nm; n=5
Procedure, shortened: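 Test compound (1–128 µM final) mixed 1:1 by volume with 8% mouse erythrocytes, 37 °C, 1 h. Spun 1500 rpm, 5 min, and supernatant A540 read. PBS set 0% and 0.1% Triton X-100 set 100%. Hemolysis (%) = (A_peptide−A0)/(A100−A0)×100.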

[11] = cited from earlier work
[12] = cited from earlier work; remark: listed apart in the source
[13] = in comparison to self-assembled nanoparticles CPC-2; cited from earlier work
S. aureus CGMCC 1.90032 [14] = assay: Mouse mastitis model; type: in vivo; details: compared with NC group
Procedure, shortened: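 Female ICR mice 10 d post-partum, separated from pups 2 h before infection. Under anaesthesia, nipple tip trimmed 0.5 mm. Mid-log S. aureus CGMCC 1.90032 (PBS-washed, 1×10^3 CFU/mL, 100 µL) inoculated via the fourth-pair nipple ducts. Test compound (100 or 200 µM) given intraductally 3 h post-infection. Groups: uninfected, untreated, ceftiofur sodium 200 µM. Mammary and spleen organ indices recorded.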

E. coli CGMCC 1.90026 [15] = assay: Membrane integrity, PI uptake by flow cytometry; type: cell-based, Escherichia coli; details: range over 5-80 µM and both E. coli strains (Fig. 7A, Figure S15A)
Procedure, shortened: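 Clinical E. coli CGMCC 1.90026 treated with test compound at 5, 20, 40 or 80 µM. Propidium iodide-positive cells counted by flow cytometry as the membrane penetration rate.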

E. coli CGMCC 1.90026 [16] = assay: Mutation-proof concentration; type: cell-based, Escherichia coli
E. coli = assay: Cytoplasmic membrane potential, DiSC3; type: cell-based, Escherichia coli; details: DiSC3-5, 5-80 µM, no dose-dependent effect
Procedure, shortened: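 Clinical isolate E. coli CGMCC 1.90026 exposed to test compound. Cytoplasmic membrane potential change followed with the potentiometric dye DiSC3-5.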

S. aureus = assay: Membrane fluidity assay, Laurdan GP; type: cell-based, Staphylococcus aureus; details: 5-80 µM, 1 h, n=3
[17] = tested on: E. coli liposomes (polar lipid extracts); assay: Membrane fluidity assay, Laurdan GP; type: cell-based, Escherichia coli; details: 5-80 µM, 1 h, concentration-dependent, n=3
E. coli CGMCC 1.90026 [18] = assay: Mouse mastitis model; type: in vivo
Procedure, shortened: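 Female ICR mice 10 d post-partum, pups removed 2 h before infection. Under anaesthesia, 0.5 mm trimmed from the fourth nipple pair. Mid-log E. coli CGMCC 1.90026 (PBS-washed, 5×10^3 CFU/mL, 100 µL) given through the nipple duct. 3 h later, test compound (100 or 200 µM) given via the mammary duct. Groups: uninfected, untreated, ceftiofur sodium 200 µM. Mammary TNF-α, IL-1β, IL-6 and IL-2 measured.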

S. aureus CGMCC 1.90032 [19] = assay: Mutation-proof concentration; type: cell-based, Staphylococcus aureus

Compound: CC(C)C[C@H](NC(=O)[C@H](CCCCN)NC(=O)OCC1c2ccccc2-c2ccccc21)C(=O)N[C@H](C(=O)N[C@@H](Cc1ccccc1)C(=O)N[C@@H](Cc1ccccc1)C(=O)N[C@@H](CCCCN)C(=O)NCC(=O)N[C@@H](Cc1ccccc1)C(=O)N[C@@H](C)C(=O)N[C@@H](Cc1c[nH]c2ccccc12)C(=O)N[C@@H](CC(N)=O)C(=O)N[C@H](C(=O)N[C@H]1CSSC[C@@H](C(=O)N[C@@H](Cc2c[nH]cn2)C(=O)N[C@@H](CCCNC(=N)N)C(=O)N[C@@H](CCCNC(=N)N)C(=O)N[C@@H](C)C(=O)N[C@@H](CC(N)=O)C(N)=O)NC(=O)[C@H](C(C)C)NC(=O)[C@H](CCCNC(=N)N)NC(=O)[C@H](C(C)C)NC(=O)CNC(=O)[C@H](CC(N)=O)NC(=O)[C@H](CCCNC(=N)N)NC(=O)[C@H](Cc2ccc(O)cc2)NC(=O)[C@H](C(C)C)NC1=O)C(C)C)C(C)C [FKN] (Fmoc-KLVFFKGFAWNVCVYRNGVRVCHRRAN-NH2; disulfide 13-22)
- affinity to LPS of E. coli [1]: even greater than that of N6
- particle sizes of nanoparticles [2]: 69.78±11.56 nm
- time to complete kill (S. aureus CGMCC 1.90032 [3]; various concentrations): ≤ 1 h
- critical micelle concentration (CMC) ([4]; ANS 25.6 µM, 1 h, fluorescence at 480 nm vs log concentration): 7.94 µM
- remaining at 6 h, 2560 µM ([5]; peptide retention rate, 1 w/v% trypsin, 6 h, HPLC, mean of n=3): 44.2%
- protein retention rate of nanofibers (trypsin [6]; 80 µM peptide pre-incubated with LPS 1 µM, then trypsin 10 µM 0.5 h): 90.1%
- protein retention rate of nanoparticles (trypsin [6]; 80 µM peptide without LPS pre-assembly, trypsin 10 µM 0.5 h): 76.63%
- MIC after incubation in 25% serum (E. coli ATCC 25922): stable MICs
- peptide retention rate in liver tissue [7]: 33.93%
- zeta-potential (ζ-potential): 24 mV
- affinity to LTA of S. aureus [8]: even greater than that of N6
- time to complete eradication (E. coli CGMCC 1.90026 [9]): ≤ 4 h

Compound: CC(C)[C@@H]1NC(=O)CNC(=O)[C@H](CC(N)=O)NC(=O)[C@H](CCCNC(=N)N)NC(=O)[C@H](Cc2ccc(O)cc2)NC(=O)[C@H](C(C)C)NC(=O)[C@@H](NC(=O)[C@@H](NC(=O)[C@H](CC(N)=O)NC(=O)[C@H](Cc2c[nH]c3ccccc23)NC(=O)[C@H](C)NC(=O)[C@H](Cc2ccccc2)NC(=O)CN)C(C)C)CSSC[C@@H](C(=O)N[C@@H](Cc2cnc[nH]2)C(=O)N[C@@H](CCCNC(=N)N)C(=O)N[C@@H](CCCNC(=N)N)C(=O)N[C@@H](C)C(=O)N[C@@H](CC(N)=O)C(N)=O)NC(=O)[C@H](C(C)C)NC(=O)[C@H](CCCNC(=N)N)NC1=O [N6] (H-GFAWNVCVYRNGVRVCHRRAN-NH2; disulfide 7-16)
- metabolised at 0.5 h, 2560 µM [5]: > 50%
- degradation in trypsin (trypsin [10]): completely degraded
- MIC after incubation in 25% serum (E. coli ATCC 25922): twofold
- hemolysis rate (mouse erythrocytes): no hemolysis
- peptide retention rate in liver tissue [7]: less than 9.76%

Compound: BP-KFFVLK-RLKLILKSK [BET]
- time to complete transformation from nanoparticles to nanofibers ([11]; LPS induction): 72 h

Compound: BP-KLVFF -RLYLRIGRR [HDMP]
- time to complete transformation from nanoparticles to nanofibers ([11]; LTA induction): 48 h

Compound: FLGALFRALSRLL [PTP-7]
- stability in serum ([12]; before self-assembly): 2 h
- stability in serum ([12]; by self-assembly technology): more than 5 h

Compound: Chitosan-GPLGVRGC-PEG2000- CGGG(KLAKLAK)2 [CPC-1]
- prolongation of the half-life at the site of infection [13]: fourfold

Compound: CC(C)[C@@H]1NC(=O)CNC(=O)[C@H](CC(N)=O)NC(=O)[C@H](CCCNC(=N)N)NC(=O)[C@H](Cc2ccc(O)cc2)NC(=O)[C@H](C(C)C)NC(=O)[C@@H](NC(=O)[C@@H](NC(=O)[C@H](CC(N)=O)NC(=O)[C@H](Cc2c[nH]c3ccccc23)NC(=O)[C@H](C)NC(=O)[C@H](Cc2ccccc2)NC(=O)CN)C(C)C)CSSC[C@@H](C(=O)N[C@@H](Cc2c[nH]cn2)C(=O)N[C@@H](CCCNC(=N)N)C(=O)N[C@@H](CCCNC(=N)N)C(=O)N[C@@H](C)C(=O)N[C@@H](CC(N)=O)C(N)=O)NC(=O)[C@H](C(C)C)NC(=O)[C@H](CCCNC(=N)N)NC1=O [N6] (H-GFAWNVCVYRNGVRVCHRRAN-NH2; disulfide 7-16)
- indices of the mammary gland and spleen (S. aureus CGMCC 1.90032 [14]): significantly decreased
- MDK99 (S. aureus CGMCC 1.90032 [3]; minimum time for 99% sterilization): 1.45 h
- MDK99.99 (S. aureus CGMCC 1.90032 [3]; minimum time for 99.99% sterilization): 1.99 h
- membrane penetration rates toward E. coli (E. coli CGMCC 1.90026 [15]): 2.34 -80.7%
- self-assembly by ANS fluorescence ([4]; fluorescence in direct correlation with concentration): incapable of self-assembling
- SI (MPCs/MIC) (E. coli CGMCC 1.90026 [16]): 6.4
- plasma membrane depolarization (E. coli): underwent depolarization
- Laurdan GP (membrane fluidity) (S. aureus): also increased
- time to complete eradication (E. coli CGMCC 1.90026 [9]): ≤ 4 h
- Laurdan GP (membrane fluidity) [17]: significant increase in Laurdan GP
- histopathology of mammary gland (HE) (E. coli CGMCC 1.90026 [18]): significant improvement in inflammatory symptoms
- levels of inflammatory factors (TNF-α, IL-1ß, IL-6 and IL-2) in mammary tissue (E. coli CGMCC 1.90026 [18]; 100 or 200 µM, ELISA, n=4): significantly reduced
- SI (MPCs/MIC) (S. aureus CGMCC 1.90032 [19]): 6.4
